Bioassay records from PubChem BioAssay.
Shown are actives, neighbours in structure and some others; about 2.9% of the full set was active somewhere.
PfM18AAP inh = PfM18AAP inhibitors, malaria aminopeptidase, primary screen, biochemical, QFRET, recombinant enzyme; M18 aspartyl aminopeptidase (Plasmodium falciparum 3D7); H-Glu-NHMec fluorogenic cleavage; inhibition, % at 7.35 µM; 290,000 compounds, 1.2% hits; AID 1822, 2009;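 active = inhibition above the campaign mean inhibition over all tested compounds plus 3 SD, cut at about 28% in these data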;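 also: 0% = plate median of test compound wells and 100% = 2 mM ZnCl2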
PfGluPho inh = PfG6PD enzyme inhibitors, primary screen, biochemical, fluorescence intensity, uHTS. 350,000 compounds, 0.78% hits. glucose-6-phosphate dehydrogenase-6-phosphogluconolactonase (Plasmodium falciparum 3D7). inhibition, % at 20 µM. PfGluPho enzyme, NADPH resazurin-diaphorase fluorescence;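 active = inhibition reaching at least a set limit at 20 µM in the primary screen, cut at about 59% in these data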;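 also: 0% = DMSO wells with substrate and 100% = DMSO wells lacking glucose-6-phosphate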
UBC13 polyUb = UBC13 polyubiquitin chain formation inhibitors, primary screen, biochemical, TR-FRET, uHTS | Ubiquitin-conjugating enzyme E2 N (Homo sapiens), P61088 | inhibition, % at 20 µM | 330,000 compounds, 0.47% hits; in the data active = inhibition above about 45%, passing the limit was not always enough
Target sequence (P61088 whole entry, looked up): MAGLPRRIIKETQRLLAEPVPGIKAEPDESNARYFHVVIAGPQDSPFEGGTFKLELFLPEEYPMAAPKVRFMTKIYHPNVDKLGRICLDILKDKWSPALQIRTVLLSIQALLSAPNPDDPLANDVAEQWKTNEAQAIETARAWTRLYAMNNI
ZTA counter = ZTA (EBV) inhibition in EBNA-1 counter-screen; P03206; inhibition, % at 11 µM; ZTA-DNA binding, fluorescence polarization; 320,000 compounds, 0.15% hits; in the data active = inhibition above about 33%
Target sequence (P03206 whole entry, looked up): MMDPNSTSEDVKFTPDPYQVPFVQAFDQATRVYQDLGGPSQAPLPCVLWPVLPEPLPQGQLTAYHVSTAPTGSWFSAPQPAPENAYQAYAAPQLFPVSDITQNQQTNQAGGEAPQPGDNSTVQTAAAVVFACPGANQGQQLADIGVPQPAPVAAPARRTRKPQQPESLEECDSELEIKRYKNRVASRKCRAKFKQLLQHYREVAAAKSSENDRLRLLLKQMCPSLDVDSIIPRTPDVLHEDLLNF
Apaf-1 inh = inhibitors of human Apaf-1 apoptosome, primary screen, biochemical, DEVD-Rh110 fluorescence, uHTS; inhibition, % at 20 µM; 330,000 compounds, 0.71% hits; Apoptotic protease-activating factor 1 (Homo sapiens), O14727; AID 489030, 2010; reconstituted apoptosome caspase-3 activity; active = inhibition of at least 40% at 20 µM;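 also: plate controls were DMSO wells for no effect and DEVD-CHO caspase inhibitor wells for full effect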
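System: reconstituted apoptosome with Apaf-1, cytochrome c, caspase-9, procaspase-3, dATP; Signal: Rh110 fluorescence intensity; Schedule: 30 min compound preincubation, 50 min activation, room temperature; Reagent: cytochrome c trigger plus (Z-DEVD)2-Rh110 caspase-3 substrate.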
EBNA-1 inhibitor = EBNA-1 DNA-binding inhibitors, primary screen, biochemical, fluorescence polarization; inhibition, % at 14.8 µM; 300,000 compounds, 0.34% hits; in the data active = inhibition above about 28%
Apaf-1 inh conf = Apaf-1 inhibitors, single-dose retest, confirmation, biochemical, fluorescence, DEVD-Rh110, 20 µM; shares compounds with Apaf-1 inh; reconstituted apoptosome, caspase-3 DEVD-Rh110 fluorescence; inhibition, % at 20 µM; 1,800 compounds, 25% hits;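 active = mean inhibition of at least 40% at 20 µM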;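 also: plate controls were DMSO wells for no effect and DEVD-CHO caspase inhibitor control wells for full effect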
Rh110 interf inh = Rh110 fluorescence interference by putative Apaf-1 inhibitors, confirmation, artefact control for Apaf-1 inhibitor project, biochemical, 20 µM; quenched caspase reaction; activation (fluorescence interference), % at 20 µM; shares compounds with Apaf-1 inh; 1,800 tested, under 10 active;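 active = signal rise of 40% or more at 20 µM, treated as a fluorescence artifact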
The depositor's hits bear a star.

What do the screens show for `CCOc1ccc(S(=O)(=O)N2CCC(C(=O)NC3CCCC3)CC2)cc1`?
PfM18AAP inh: -2; PfGluPho inh: -1; UBC13 polyUb: 14; ZTA counter: -13; Apaf-1 inh: -17; EBNA-1 inhibitor: -13

Results for CC(=O)Nc1ccc(-n2cnnn2)cc1 ?
PfM18AAP inh: 1; PfGluPho inh: -5; UBC13 polyUb: 7; ZTA counter: -6; Apaf-1 inh: -2; EBNA-1 inhibitor: 2

Results for CCOc1ccc(NC(=S)Nc2ccccc2C2CC2)cc1 ?
PfM18AAP inh: 5; PfGluPho inh: 12; UBC13 polyUb: -11; ZTA counter: 1; Apaf-1 inh: -2; EBNA-1 inhibitor: -2

Results for CCCCn1c(NC(=O)c2ccc(Br)o2)c(S(=O)(=O)c2ccccc2)c2nc3ccccc3nc21 ?
PfM18AAP inh: 23; PfGluPho inh: -2; UBC13 polyUb: -47; ZTA counter: 11; Apaf-1 inh: 71*; EBNA-1 inhibitor: 21; Apaf-1 inh conf: 31; Rh110 interf inh: -2

How did Cn1c2ccccc2c(=O)c2ccc(C#CC3(N)CCCCC3)cc21 do in these assays?
PfM18AAP inh: 8; PfGluPho inh: 20; UBC13 polyUb: 29; ZTA counter: 1; Apaf-1 inh: 38; EBNA-1 inhibitor: 14

Results for CCC1=C(CC2NCCc3ccccc32)CC2c3cc(OC)c(OC)cc3CCN2C1 (stereo unspecified) ?
PfGluPho inh: -6

How did Cc1ccc2nc(C)c3c(c2c1)COC3 do in these assays?
PfM18AAP inh: -4; PfGluPho inh: 6; UBC13 polyUb: -21; ZTA counter: -3; Apaf-1 inh: -4; EBNA-1 inhibitor: -6

Results for CCOC(=O)C1=C(COC(=O)c2ccc([N+](=O)[O-])s2)NC(=O)NC1C (stereo unspecified) ?
PfGluPho inh: 14; UBC13 polyUb: 19; Apaf-1 inh: 46*; Apaf-1 inh conf: 38; Rh110 interf inh: 3

What do the screens show for `O=C(CCN=C1NS(=O)(=O)c2ccccc21)NCc1ccccc1F`?
PfGluPho inh: 10; UBC13 polyUb: 16; Apaf-1 inh: 30

Results for O=C1C(NS(=O)(=O)c2cccs2)=C(N2CCN(c3ccccc3)CC2)C(=O)c2ccccc21 ?
PfM18AAP inh: 0; PfGluPho inh: -18; UBC13 polyUb: -53; ZTA counter: -2; Apaf-1 inh: 41*; EBNA-1 inhibitor: 12; Apaf-1 inh conf: 25; Rh110 interf inh: 5

How did COC(=O)c1cccc(Nc2nc(-c3cccnc3)nc3ccccc23)c1 do in these assays?
PfM18AAP inh: -2; PfGluPho inh: 7; UBC13 polyUb: 27; ZTA counter: -1; Apaf-1 inh: 0; EBNA-1 inhibitor: -3

What do the screens show for `c1ccc2c(c1)CC/C2=N/Nc1nc2ccccc2[nH]1`?
PfM18AAP inh: 3; PfGluPho inh: 46; UBC13 polyUb: -1; ZTA counter: 3; Apaf-1 inh: 57*; EBNA-1 inhibitor: 8; Apaf-1 inh conf: 12; Rh110 interf inh: 4

What do the screens show for `COCCn1c(N)c(C(=O)OCc2ccccc2)c2nc3ccccc3nc21`?
PfM18AAP inh: 11; PfGluPho inh: 14; UBC13 polyUb: -12; ZTA counter: -12; Apaf-1 inh: 94*; EBNA-1 inhibitor: -1; Apaf-1 inh conf: 8; Rh110 interf inh: 1
